pIC50: −log10 of the molar value. Converted amounts (≈) assume the structure as drawn.
Legend:
[1] = system: Entamoeba histolytica; assay: Antiparasitic activity against Entamoeba histolytica HM-1:IMSS trophozoites after 24 to 48 hrs by CellTiter-Glo luminescent cell viability assay; type: functional, organism-based; conditions: for pIC50: read-out: IC50; for IC50: read-out: pIC50 (converted)
Summary of the method: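 Axenic trophozoites were kept in TYI-S-33 with penicillin (100 U/mL) and streptomycin (100 µg/mL) and harvested in log phase. 5000 parasites per well were exposed to a final 8-point two-fold series of 0.39–50 µM, from 10 mM DMSO stocks. Plates were incubated 24–48 h at 37 °C under anaerobic conditions. ATP luminescence viability was read in triplicate. Percent inhibition is given at the highest concentration tested.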

[2] = system: Giardia intestinalis; assay: Antiparasitic activity against Giardia lamblia WB trophozoites after 24 to 48 hrs by CellTiter-Glo luminescent cell viability assay; conditions: Giardia duodenalis; for IC50: read-out: pIC50 (converted)
[3] = system: Mycobacterium tuberculosis; assay: Antibacterial activity against Mycobacterium tuberculosis H37Rv after 5 days under normoxic condition by resazurin dye-based fluorescence assay; type: functional, organism-based
Summary of the method: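 H37Rv grown in 7H9/ADC/glycerol/Tyloxapol to mid-exponential phase, diluted to OD600 0.001 (~2 x 10^4 CFU/mL) in 7H9S with serially diluted compound. Incubated 5 days at 37 °C, then resazurin and Tween-80 added. Fluorescence (ex 530/em 590 nm) read after 24 h, normalised to no-drug and no-bacteria wells.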

[4] = system: Trypanosoma brucei brucei; assay: Antiparasitic activity against bloodstream form of Trypanosoma brucei brucei strain 427 after 48 hrs by resazurin dye-based assay; type: functional, organism-based; conditions: strain 427, 48 h; for pIC50: read-out: IC50; for IC50: read-out: pIC50 (converted)
[5] = system: Mycobacterium tuberculosis; assay: Antibacterial activity against non-replicating Mycobacterium tuberculosis H37Rv after 5 days under hypoxic condition by resazurin dye-based fluorescence assay; type: functional; conditions: 120 h
Summary of the method: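 Same H37Rv inoculum (OD600 0.001, ~2 x 10^4 CFU/mL) in 7H9S with serially diluted compound. Plates held 5 days at 0.1% oxygen, then resazurin plus Tween-80 added.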

[6] = system: Clostridioides difficile; assay: Antibacterial activity against Clostridium difficile 630 ATCC BAA-1382 by broth microdilution assay; type: functional
Summary of the method: (§1)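 Broth microdilution run essentially per an earlier report. MIC taken as the lowest concentration with no visible growth. Replicates typically agreed within one 2-fold dilution. The median MIC is reported, with a range where the median fell between two tested concentrations.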

[7] = system: Acinetobacter baumannii; assay: Antibacterial activity against Acinetobacter baumannii ATCC 19606 by broth microdilution assay; type: functional; conditions: ATCC 19606 = CIP 70.34 = JCM 6841; summary of the method: as §1
[8] = system: Klebsiella pneumoniae; assay: Antibacterial activity against Klebsiella pneumoniae 700603 by broth microdilution assay; type: functional; summary of the method: as §1
[9] = system: Candida albicans; assay: Antifungal activity against Candida albicans ATCC 90028 by broth microdilution assay; type: functional; summary of the method: as §1
[10] = system: Pseudomonas aeruginosa; assay: Antibacterial activity against Pseudomonas aeruginosa ATCC 27853 by broth microdilution assay; type: functional; summary of the method: as §1
[11] = system: Cryptococcus neoformans; assay: Antifungal activity against Cryptococcus neoformans H99 ATCC […] broth microdilution assay; type: functional; conditions: var. grubii H99 ATCC 208821; summary of the method: as §1
[12] = system: Staphylococcus aureus; assay: Antibacterial activity against methicillin-resistant Staphylococcus aureus ATCC […] by broth microdilution assay; type: functional
[13] = system: Escherichia coli; assay: Antibacterial activity against Escherichia coli ATCC 25922 by broth microdilution assay; type: functional; summary of the method: as §1

Structure (SMILES) | pIC50 [1] | IC50 [1] [µM] | pIC50 [2] | IC50 [2] [µM] | MIC [3] [µg/mL] | pIC50 [4] | IC50 [4] [µM] | MIC [5] [µg/mL] | MIC [6] [µg/mL] | MIC [7] [µg/mL] | MIC [8] [µg/mL] | MIC [9] [µg/mL] | MIC [10] [µg/mL] | MIC [11] [µg/mL] | MIC [12] [µg/mL] | MIC [13] [µg/mL]
Cc1ccc(COc2nc(C)c(C)n3cc([N+](=O)[O-])nc23)cc1 | < 4.30 | > 50.1 | 5.24 | 6.31 | >32 | 5.66 | 2.51 | > 32 |  |  |  |  |  |  |  | 
Cc1cn2cc([N+](=O)[O-])nc2c(=O)n1Cc1cccc(OC(F)(F)F)c1 | 4.80 | 15.8 | 5.55 | 2.51 | >32 | 5.96 | 1.26 | > 32 |  |  |  |  |  |  |  | 
Cc1ccc(Cn2c(C)cn3cc([N+](=O)[O-])nc3c2=O)cc1 | 5.00 | 10 | 5.36 | 3.98 | >32 | 6.25 | 0.501 | > 32 |  |  |  |  |  |  |  | 
NC(=O)c1nc([N+](=O)[O-])cn1Cc1ccc(F)cc1 | < 4.60 |  | 4.30 to 5.39 |  |  |  |  | > 32 | > 64 |  |  |  |  |  |  | 
O=C(NCc1ccccc1)c1nc([N+](=O)[O-])c[nH]1 | 5.35 to 5.66 |  | 6.30 to 6.70 |  |  |  |  | > 32 | 4 to 16 (≈ 16.2 to 65 µM) |  |  |  |  |  |  | 
O=[N+]([O-])c1cn2cc(-c3ccccc3)nc(OCCO)c2n1 | < 4.30 | > 50.1 | 5.28 | 5.01 |  | 5.96 | 1 | > 32 |  |  |  |  |  |  |  | 
CC(=O)OCCOc1nc(-c2ccccc2)cn2cc([N+](=O)[O-])nc12 | < 4.30 | > 50.1 | 5.72 | 2 |  | 5.82 | 1.58 | > 32 |  |  |  |  |  |  |  | 
CN(C)C(=O)c1nc([N+](=O)[O-])cn1Cc1ccc(OC(F)(F)F)cc1 | 4.35 to 5.00 |  | 5.12 to 5.57 |  |  |  |  | > 32 | 16 to 64 (≈ 44.7 to 179 µM) |  |  |  |  |  |  | 
NC(=O)c1nc([N+](=O)[O-])cn1Cc1ccc(OC(F)(F)F)cc1 | < 4.60 |  | 4.30 to 5.39 |  |  |  |  | > 32 | > 64 |  |  |  |  |  |  | 
Cc1cn2cc([N+](=O)[O-])nc2c(=O)n1Cc1ccccc1OC(F)(F)F | 5.04 | 10 | 5.48 | 3.16 | >32 | 5.68 | 2 | > 32 |  |  |  |  |  |  |  | 
O=C(NCc1ccc(F)cc1)c1ncc([N+](=O)[O-])[nH]1 | 5.35 to 5.66 |  | 6.30 to 6.70 |  |  |  |  | > 32 | 4 to 16 (≈ 15.1 to 60.6 µM) |  |  |  |  |  |  | 
Cc1c(C)n2cc([N+](=O)[O-])nc2c(=O)n1Cc1ccccc1OC(F)(F)F | 4.74 | 20 | 5.28 | 5.01 | >32 | 6.11 | 0.794 | > 32 |  |  |  |  |  |  |  | 
Cc1cn2cc([N+](=O)[O-])nc2c(=O)n1CCO | < 4.30 | > 50.1 | < 4.30 | > 50.1 |  | 5.34 | 5.01 | > 32 |  |  |  |  |  |  |  | 
Cc1cn2cc([N+](=O)[O-])nc2c(=O)[nH]1 | < 4.30 | > 50.1 | 4.30 | 50.1 | >32 | 5.44 | 3.98 | > 32 |  |  |  |  |  |  |  | 
NNC(=O)c1nc([N+](=O)[O-])cn1Cc1ccc(OC(F)(F)F)cc1 | 4.35 to 5.00 |  | 5.12 to 5.57 |  |  |  |  | > 32 | 16 to 64 (≈ 46.3 to 185 µM) |  |  |  |  |  |  | 
CNC(=O)c1nc([N+](=O)[O-])cn1Cc1ccc(OC(F)(F)F)cc1 | 4.35 to 5.00 |  | 5.12 to 5.57 |  |  |  |  | > 32 | 16 to 64 (≈ 46.5 to 186 µM) |  |  |  |  |  |  | 
CCOC(=O)c1nc([N+](=O)[O-])cn1Cc1ccc(OC(F)(F)F)cc1 | 4.35 to 5.00 |  | 5.12 to 5.57 |  |  |  |  | > 32 | 16 to 64 (≈ 44.5 to 178 µM) |  |  |  |  |  |  | 
O=c1c2nc([N+](=O)[O-])cn2ccn1CCO |  |  | < 4.30 | > 50.1 |  |  |  |  |  | > 32 | > 32 | > 32 | > 32 | > 32 | > 32 | > 32

From ChEMBL document CHEMBL4382237, “Design, Synthesis, and Biological Evaluation of 2-Nitroimidazopyrazin-one/-es with Antitubercular and Antiparasitic Activity” (J Med Chem, 2018)
